We go through eleven compounds from ChEMBL document CHEMBL4261577, “CureCuma-cationic curcuminoids with improved properties and enhanced antimicrobial photodynamic activity” (Eur J Med Chem, 2018).

The nature of data set [1]: n-Octanol/sorensen buffer partition coefficient, log D of compound at 50 uM at pH 7 after 10 mins by shake-flask method. It is filed as physicochemical. Put shortly:
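Shake-flask at 25 °C: 50 µM photosensitizer in 10 mM Sörensen buffer pH 6.8 vigorously mixed with equal volume n-octanol for 10 min, phases separated by centrifugation; aqueous-phase absorbance before and after partitioning gives the coefficient.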

The nature of data set [2]: Photodegradation of compound in water at 10 uM in presence of LED illumination at 5.6 J/cm'2 for 10 mins by UV/VIS/NIR spectrometer. The format is physicochemical. The note with it: read-out: Drug degradation. The method, boiled down:
(§1)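 10 µM in water in a 1 cm quartz cuvette, illuminated at 435 nm with the bacterial-testing LED (9.4 mW/cm²); absorption spectra taken at set time intervals, chromophore band 380–460 nm followed; half-life from extrapolation.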

Data set [3] in a line: Induction of reactive oxygen species formation assessed as singlet oxygen quantum yield at 2 uM measured over 20 mins by luminescence assay. The format is functional. The note with it: in the assay text read “over 50 secs” for “over 20 mins”. Put shortly: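 Singlet oxygen luminescence at 1270 nm from a 2 µM solution compared against TMPyP (0.5 µM) as reference, relating absorbed energy to emission; excitation at 405 nm with a tunable laser at 107, 162, 255 and 283 mW for 50 s each.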

Data set [4] is described as follows: Aggregating behavior of compound at 1 to 2 mM by NMR analysis. The note with it: 2000 µM. The format is physicochemical. The method, boiled down: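 1H NMR in D2O at 20, 10, 5, 2 and 1 mM; aggregation judged from signal shifts and multiplet changes in the aromatic region (6.5–8 ppm), referenced to external TMS, 400 MHz.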
The subject of another data set is Staphylococcus aureus. The experiment in a line: Photodynamic antibacterial activity against Staphylococcus aureus ATCC 25923 assessed as CFU log reduction at 50 uM irradiated for 5 mins in presence of blueV lamp irradiation at 5.3 J/cm2 and measured after 24 hrs. The format is functional. Put shortly:
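S. aureus ATCC25923 grown aerobically at 37 °C in Mueller-Hinton broth, pelleted and resuspended in distilled water to OD600 0.6 (~10^8 cells/mL); incubated 1 min with photosensitizer in 96-well plates, irradiated with BlueV source (390–460 nm, 20 mW/cm²) to 5.3 J/cm²; CFU by Miles-Misra on Mueller-Hinton agar after 24 h at 37 °C; log reduction versus untreated control; ≥3 replicates.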

For data set [5], the system named is Escherichia coli. The experiment in a line: Dark toxicity in Escherichia coli ATCC 25922 assessed as decrease in viable cells at 10 uM. It is filed as organism-based. The note with it: in vivo. Put shortly: (§2)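 E. coli ATCC25922 prepared as for phototoxicity (2 h subculture, DPBS resuspension), incubated with photosensitizer at 37 °C, 175 rpm, but kept in foil-wrapped plates without illumination; CFU counted from serial dilutions on Todd-Hewitt/yeast extract agar after overnight 37 °C, compared against untreated, unilluminated control; three biological replicates.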

Data set [6] in a line: Stability of compound in diluted HCl at 50 uM after 4 hrs by UV-Vis spectrophotometric method. It is filed as physicochemical. The note with it: buffer. Put shortly: (§3)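 UV-Vis spectra recorded after 4 h incubation in buffer solutions at different pH values, acidic down to pH 2 and alkaline above pH 10.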
Data set [7] in a line: Stability of compound in diluted NaOH at 50 uM after 4 hrs by UV-Vis spectrophotometric method. The format is physicochemical. The method, boiled down:
as §3

In data set [8] the test system is Escherichia coli. The experiment in a line: Dark toxicity in Escherichia coli ATCC 25922 assessed as decrease in viable cells at 50 uM relative to control. It is filed as organism-based. The note with it: in vivo. The method, boiled down: as §2
Data set [9] in a line: Drug level in 0.1 M phosphate buffer treated with curcumin at pH 7.2 at 37 degC after 30 mins by HPLC method. The note with it: pH 7.2, 0.5 h. It is filed as physicochemical.
Data set [10] relates to Escherichia coli. The experiment in a line: Photodynamic antibacterial activity against Escherichia coli ATCC 25922 assessed as reduction in bacterial burden at 50 uM complexed with PVP in presence of LED irradiation at LED light at 33.8 J/cm2. It is filed as functional, organism-based.
Data set [11] relates to Escherichia coli. In words: Photodynamic antibacterial activity against Escherichia coli ATCC 25922 assessed as CFU log reduction at 100 uM complexed with PVP in presence of LED irradiation at LED light at 33.8 J/cm2 relative to control. The format is functional.
Data set [12] can be described thus: Stability of compound in DMSO-d6 at 10 mM incubated up to 130 degC measured after > 10 mins by NMR method. It is filed as physicochemical. The note with it: 10000 µM. Put shortly: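 1H NMR at 10 mM heated stepwise from room temperature through 40–130 °C in 10 °C steps, then cooled back to room temperature; aggregation/stability judged from aromatic-region shifts; external TMS reference, 400 MHz.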

The nature of data set [13]: Aggregating behavior of compound up to 1 mM by UV-Vis spectroscopic analysis. The format is physicochemical. Put shortly:
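UV-Vis absorption spectra in H2O over 100–1000 µM; dimerization judged from spectral changes within error margins.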

For data set [14], the system named is Escherichia coli. In words: Photodynamic antibacterial activity against Escherichia coli ATCC 25922 assessed as CFU log reduction irradiated for 1.5 mins in presence of 0.85 J/cm2 and measured after 24 hrs. The format is functional. To be noted: ATCC 25922, light or radiation study, read-out: MBC99.9.
The test system of data set [15] is Escherichia coli. In words: Photodynamic antibacterial activity against Escherichia coli ATCC 25922 assessed as CFU log reduction at 10 uM irradiated for 2.5 mins in presence of 1.41 J/cm2 and measured after 24 hrs. It is filed as functional.
Data set [16] can be described thus: Photodegradation of compound in water at 10 uM in presence of LED illumination at 16.9 J/cm'2 for 30 mins by UV/VIS/NIR spectrometer. It is filed as physicochemical. To be noted: read-out: Drug degradation. The method, boiled down:
as §1

A short description of data set [17]: Half life of compound in water at 10 uM in presence of LED illumination at 9.4 mW/cm'2 by UV/VIS/NIR spectrometer. It is filed as physicochemical. The method, boiled down: as §1
Data set [18] deals with Escherichia coli. In words: Photodynamic antibacterial activity against Escherichia coli ATCC 25922 assessed as CFU log reduction irradiated for 5 to 25 mins in presence of LED light at 33.8 J/cm2 and measured after 24 hrs. It is filed as functional. To be noted: ATCC 25922, light or radiation study, read-out: MBC99.9. Put shortly: (§4)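 E. coli ATCC25922 grown overnight at 37 °C (175 rpm) in Todd-Hewitt broth + 0.3% yeast extract, diluted to A 0.05, grown 2 h (A600 0.3–0.45), pelleted and resuspended in DPBS; incubated with photosensitizer 5 or 25 min at 37 °C, illuminated with 435 nm LED array (9.4 mW/cm², 33.8 J/cm²) while shaken; serial dilutions plated, CFU counted after overnight 37 °C. Log reduction versus untreated, unilluminated control; ≥3 biological replicates; detection limit 10 CFU/mL.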

Data set [19] deals with Escherichia coli. The experiment in a line: Photodynamic antibacterial activity against Escherichia coli ATCC 25922 assessed as CFU log reduction at 10 uM irradiated for 5 to 25 mins in presence of LED light at 33.8 J/cm2 and measured after 24 hrs relative to control. It is filed as functional. Put shortly:
as §4

Activity calls are given as the source filed them. The rule behind the calls is not given here.

The logD is the decadic logarithm of the distribution of all forms, ionised or not, between an organic phase and buffer at a given pH. In data set [1], `COc1cc(OCCN)ccc1/C=C/C(=O)CC(=O)/C=C/c1ccc(OCCN)cc1OC.Cl.Cl` showed a logD at 10 min, 50 µM of -1.1. The degraded at 10 min, 10 µM in data set [2] was less than 10%. Also, the Activity in [3] is less than 1%.
Consider `COc1cc(/C=C/C(=O)CC(=O)/C=C/c2ccc(OCCN)c(OC)c2)ccc1OCCN.Cl.Cl`, for which the logD at 10 min, 50 µM in [1] is -1.2. Moreover, the Activity result is “Active” in [4], “Non-Toxic” in the data set on Escherichia coli [5], less than 1% in data set [3] and 0.5 deltalog10CFU/ml in the data set on Escherichia coli [8]. The log reduction in the data set with Staphylococcus aureus is 5.2 log10 CFU/mL. Moreover, the degraded at 10 min, 10 µM in data set [2] was less than 10%. The values for the Stability result in data set [6] and in data set [7] were “Stable” and “Unstable”, respectively.
For the compound `COc1cc(C=O)ccc1O` [VANILLIN], the Drug metabolism result in data set [9] is “Metabolite_Detected”.
Regarding `COc1cc(/C=C/C(=O)CC(=O)/C=C/c2ccc(O)c(OC)c2)ccc1O` [CURCUMIN], in the data set on Escherichia coli [10], the outcome was inactive. The Activity in the data set on Escherichia coli [11] came out at 0.3 deltalog10CFU/ml.
With `Cc1cc(/C=C/C(=O)CC(=O)/C=C/c2ccc(OCCN)c(C)c2)ccc1OCCN.Cl.Cl`, the logD at 10 min, 50 µM in [1] is -0.8. Further, the degraded at 10 min, 10 µM in data set [2] was less than 10%. Further, in data set [3], the Activity is less than 1%. In addition, the Stability entry in data set [12] is recorded as “Stable”.
In [1], `Cl.Cl.NCCOc1ccc(/C=C/C(=O)CC(=O)/C=C/c2ccc(OCCN)cc2)cc1` showed a logD at 10 min, 50 µM of -0.9. For the same compound, the degraded at 10 min, 10 µM in data set [2] was less than 10%. Moreover, the Activity in data set [3] was less than 1%.
One may read the half-life as the time in which the quantity being followed falls by half. Regarding `Cl.Cl.Cl.Cl.NCCOc1ccc(/C=C/C(=O)CC(=O)/C=C/c2ccc(OCCN)c(OCCN)c2)cc1OCCN`, the Activity entry in data set [13] is “Active”; in the data set on Escherichia coli [5], “Non-Toxic”; in the data set on Escherichia coli [15], more than 5 deltalog10CFU/ml; in [3], less than 1%; in the data set on Escherichia coli [8], 1 deltalog10CFU/ml; in the data set with Escherichia coli [19], 5 deltalog10CFU/ml. Also, the logD at 10 min, 50 µM in [1] was less than -2. Besides, the log reduction with Staphylococcus aureus stood at 5.3 log10 CFU/mL. Also, the results for the MBC in the data set on Escherichia coli [14] and in the data set with Escherichia coli [18] were 10 µM and 5 µM, respectively. Moreover, the degraded at 10 min, 10 µM in [2] is less than 10%. For the same compound, the degraded at 0.5 h, 10 µM in data set [16] came out at 20%. Also, the half-life at 10 µM in data set [17] was 1 h. Besides, the results for the Stability entry in [6] and in data set [7] were “Stable” and “Unstable”, respectively.
The compound `COc1cc(/C=C/C(=O)CC(=O)/C=C/c2ccc(OCCOCCN)c(OC)c2)ccc1OCCOCCN.Cl.Cl` displayed a logD at 10 min, 50 µM in data set [1] of -1.6. Further, in [2], the degraded at 10 min, 10 µM was less than 10%. Besides, in [3], the Activity is less than 1%.
On to `Cl.Cl.Cl.Cl.Cl.Cl.NCCOc1cc(/C=C/C(=O)CC(=O)/C=C/c2cc(OCCN)c(OCCN)c(OCCN)c2)cc(OCCN)c1OCCN`, for which, in [1], the logD at 10 min, 50 µM was less than -2. Further, in [2], the degraded at 10 min, 10 µM was less than 10%. Further, the Activity in [3] was less than 1%.
Regarding `Cl.Cl.NCCCOc1ccc(/C=C/C(=O)CC(=O)/C=C/c2ccc(OCCCN)c(OCc3ccccc3)c2)cc1OCc1ccccc1`, the logD at 10 min, 50 µM in [1] was -0.6. In addition, the degraded at 10 min, 10 µM in [2] is less than 10%. Further, the Activity in data set [3] was less than 1%.
`CC(C)=O` [ACETONE]: the Drug metabolism result in [9] is given as “Metabolite_Detected”.
